Measured values: ChEMBL document CHEMBL1145628, “New tetrazole-based selective anandamide uptake inhibitors” (Bioorg Med Chem Lett, 2008)

Columns and labels:
[1] = target: T1, Fatty-acid amide hydrolase 1 (Rattus norvegicus, UniProt P97612); test: Inhibition of rat brain FAAH mediated [14C]anandamide hydrolysis
T1 sequence (P97612 whole entry): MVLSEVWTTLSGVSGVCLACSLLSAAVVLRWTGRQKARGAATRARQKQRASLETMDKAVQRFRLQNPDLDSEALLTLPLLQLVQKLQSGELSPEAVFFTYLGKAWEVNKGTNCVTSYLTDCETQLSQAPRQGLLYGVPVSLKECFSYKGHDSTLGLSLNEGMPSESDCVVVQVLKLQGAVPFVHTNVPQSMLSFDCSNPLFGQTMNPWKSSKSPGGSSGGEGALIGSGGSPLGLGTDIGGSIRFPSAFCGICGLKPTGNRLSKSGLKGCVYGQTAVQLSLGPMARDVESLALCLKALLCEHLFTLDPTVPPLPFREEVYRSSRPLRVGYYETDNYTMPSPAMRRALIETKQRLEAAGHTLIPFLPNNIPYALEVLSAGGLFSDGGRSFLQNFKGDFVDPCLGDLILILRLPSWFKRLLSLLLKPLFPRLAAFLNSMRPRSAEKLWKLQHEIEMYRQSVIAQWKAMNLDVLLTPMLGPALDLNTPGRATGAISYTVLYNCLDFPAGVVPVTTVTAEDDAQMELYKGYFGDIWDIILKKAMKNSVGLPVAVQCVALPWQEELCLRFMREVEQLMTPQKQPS
Outline: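 Hydrolysis of [14C]anandamide was measured with rat brain membranes as the enzyme source; means of n = 4.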

[2] = tested on: RBL-2H3; test: Inhibition of [14C]anandamide uptake in rat RBL-2H3; format: functional, cell-based
Outline: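 Uptake of [14C]anandamide was measured in intact RBL-2H3 cells; means of n = 4.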

[3] = Inhibition of human MAGL mediated [14C]2-AG hydrolysis in COS cell; format: cell-based
Outline: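 Enzyme source was cytosolic fractions of COS cells (MAGL-expressing), with hydrolysis of [14C]2-AG as the read-out; means of 4 determinations.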

[4] = target: T2, Diacylglycerol lipase-alpha (Homo sapiens, UniProt Q9Y4D2); test: Inhibition of human DAGLalpha mediated sn-1-[14C]oleoyl-2-arachidonoyl-glycerol hydrolysis to 2-AG in COS cell
T2 sequence (Q9Y4D2 whole entry): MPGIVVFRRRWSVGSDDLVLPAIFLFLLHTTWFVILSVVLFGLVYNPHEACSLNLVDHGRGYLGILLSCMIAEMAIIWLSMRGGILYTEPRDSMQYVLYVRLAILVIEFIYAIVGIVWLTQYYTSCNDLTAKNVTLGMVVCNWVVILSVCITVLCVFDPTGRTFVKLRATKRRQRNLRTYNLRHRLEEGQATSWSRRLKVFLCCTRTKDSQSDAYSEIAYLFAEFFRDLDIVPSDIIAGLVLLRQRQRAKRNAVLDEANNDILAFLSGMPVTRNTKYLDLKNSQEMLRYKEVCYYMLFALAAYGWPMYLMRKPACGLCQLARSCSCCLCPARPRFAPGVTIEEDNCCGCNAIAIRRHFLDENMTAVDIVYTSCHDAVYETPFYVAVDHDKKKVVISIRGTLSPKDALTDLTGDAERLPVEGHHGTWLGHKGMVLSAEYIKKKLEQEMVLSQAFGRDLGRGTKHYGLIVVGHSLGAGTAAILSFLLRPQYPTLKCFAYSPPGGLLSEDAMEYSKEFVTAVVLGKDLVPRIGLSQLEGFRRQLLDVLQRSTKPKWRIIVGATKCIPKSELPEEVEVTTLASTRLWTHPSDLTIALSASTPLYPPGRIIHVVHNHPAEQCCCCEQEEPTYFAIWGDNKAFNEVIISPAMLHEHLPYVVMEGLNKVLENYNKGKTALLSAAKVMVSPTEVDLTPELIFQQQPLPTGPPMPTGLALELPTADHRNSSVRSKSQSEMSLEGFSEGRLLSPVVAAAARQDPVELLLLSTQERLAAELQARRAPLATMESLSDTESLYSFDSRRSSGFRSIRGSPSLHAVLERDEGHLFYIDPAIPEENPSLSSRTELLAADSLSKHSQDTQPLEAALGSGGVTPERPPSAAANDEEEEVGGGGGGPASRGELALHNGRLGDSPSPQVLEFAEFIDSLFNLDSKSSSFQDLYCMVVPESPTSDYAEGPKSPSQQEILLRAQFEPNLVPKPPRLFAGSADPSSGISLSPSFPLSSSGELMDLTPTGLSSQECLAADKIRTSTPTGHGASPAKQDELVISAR
Outline: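 Substrate: sn-1-[14C]oleoyl-2-arachidonoyl-glycerol. Conversion into 2-AG and [14C]oleic acid was followed using membranes of COS cells overexpressing human recombinant DAGLα; n = 4 means.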

[5] = target: Cannabinoid receptor 1 (Homo sapiens, UniProt P21554); test: Binding affinity to human CB1 receptor expressed in COS cells; format: cell-based
Outline: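 Tested at CB1 receptors in transfected COS cells; means of 4 separate determinations.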

[6] = target: Cannabinoid receptor 2 (Homo sapiens, UniProt P34972); test: Binding affinity to human CB2 receptor expressed in COS cells; format: cell-based
Outline: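 Human CB2 receptor expressed by transfection in COS cells. Each value is the mean of 4 separate determinations.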

[7] = target: Transient receptor potential cation channel subfamily A member 1 (Rattus norvegicus, UniProt Q6RI86); test: Agonist activity at rat TRPA1 channel expressed in human HEK293 cells assessed as elevation in intracellular calcium flux; format: functional, cell-based
Outline: (§1)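 Stably rat TRPA1-transfected HEK-293 cells, grown 3 days, were loaded with 4 µM Fluo4-AM plus 0.02% Pluronic for 1 h at room temperature. They were washed and resuspended in Tyrode's buffer pH 7.4, and [Ca2+]i was read under stirring (ex 488/em 516 nm) before and after compound addition. EC50 is the half-maximal [Ca2+]i rise. Efficacy (100 µM compound) is expressed relative to 100 µM mustard oil; n = 4 means.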

[8] = target: Transient receptor potential cation channel subfamily A member 1 (Rattus norvegicus) (UniProt Q6RI86); test: Agonist activity at rat TRPA1 channel expressed in human HEK293 cells assessed as elevation in intracellular calcium flux at 100 uM relative to mustard oil; format: functional, cell-based; outline: as §1
[9] = target: T3, Transient receptor potential cation channel subfamily V member 1 (Homo sapiens, UniProt Q8NER1); test: Agonist activity at human TRPV1 channel expressed in human HEK293 cells assessed as elevation in intracellular calcium flux; format: functional, cell-based
Outline: (§2)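 HEK-293 cells overexpressing TRPV1 were used, with intracellular Ca2+ elevation as the read-out. The single-point value is the effect of 10 µM compound as percent of the Ca2+ response to 4 µM ionomycin. Data are means of 4 separate determinations.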

[10] = target: T3, Transient receptor potential cation channel subfamily V member 1; test: Agonist activity at human TRPV1 channel expressed in human HEK293 cells assessed as elevation in intracellular calcium flux at 10 uM relative to ionomycin; format: functional, cell-based; outline: as §2

Chain of Cannabinoid receptor 2 (P34972 whole entry): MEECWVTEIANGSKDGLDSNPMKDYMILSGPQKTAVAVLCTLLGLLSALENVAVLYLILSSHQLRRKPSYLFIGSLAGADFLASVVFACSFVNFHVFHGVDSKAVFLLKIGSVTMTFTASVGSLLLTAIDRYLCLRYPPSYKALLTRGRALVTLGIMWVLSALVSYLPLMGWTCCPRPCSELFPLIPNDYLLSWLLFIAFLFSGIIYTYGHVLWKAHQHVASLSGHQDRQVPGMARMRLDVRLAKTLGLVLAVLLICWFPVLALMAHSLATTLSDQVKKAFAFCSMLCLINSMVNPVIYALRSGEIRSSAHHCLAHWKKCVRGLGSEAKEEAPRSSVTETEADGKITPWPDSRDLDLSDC
Chain of Transient receptor potential cation channel subfamily A member 1 (Q6RI86 whole entry): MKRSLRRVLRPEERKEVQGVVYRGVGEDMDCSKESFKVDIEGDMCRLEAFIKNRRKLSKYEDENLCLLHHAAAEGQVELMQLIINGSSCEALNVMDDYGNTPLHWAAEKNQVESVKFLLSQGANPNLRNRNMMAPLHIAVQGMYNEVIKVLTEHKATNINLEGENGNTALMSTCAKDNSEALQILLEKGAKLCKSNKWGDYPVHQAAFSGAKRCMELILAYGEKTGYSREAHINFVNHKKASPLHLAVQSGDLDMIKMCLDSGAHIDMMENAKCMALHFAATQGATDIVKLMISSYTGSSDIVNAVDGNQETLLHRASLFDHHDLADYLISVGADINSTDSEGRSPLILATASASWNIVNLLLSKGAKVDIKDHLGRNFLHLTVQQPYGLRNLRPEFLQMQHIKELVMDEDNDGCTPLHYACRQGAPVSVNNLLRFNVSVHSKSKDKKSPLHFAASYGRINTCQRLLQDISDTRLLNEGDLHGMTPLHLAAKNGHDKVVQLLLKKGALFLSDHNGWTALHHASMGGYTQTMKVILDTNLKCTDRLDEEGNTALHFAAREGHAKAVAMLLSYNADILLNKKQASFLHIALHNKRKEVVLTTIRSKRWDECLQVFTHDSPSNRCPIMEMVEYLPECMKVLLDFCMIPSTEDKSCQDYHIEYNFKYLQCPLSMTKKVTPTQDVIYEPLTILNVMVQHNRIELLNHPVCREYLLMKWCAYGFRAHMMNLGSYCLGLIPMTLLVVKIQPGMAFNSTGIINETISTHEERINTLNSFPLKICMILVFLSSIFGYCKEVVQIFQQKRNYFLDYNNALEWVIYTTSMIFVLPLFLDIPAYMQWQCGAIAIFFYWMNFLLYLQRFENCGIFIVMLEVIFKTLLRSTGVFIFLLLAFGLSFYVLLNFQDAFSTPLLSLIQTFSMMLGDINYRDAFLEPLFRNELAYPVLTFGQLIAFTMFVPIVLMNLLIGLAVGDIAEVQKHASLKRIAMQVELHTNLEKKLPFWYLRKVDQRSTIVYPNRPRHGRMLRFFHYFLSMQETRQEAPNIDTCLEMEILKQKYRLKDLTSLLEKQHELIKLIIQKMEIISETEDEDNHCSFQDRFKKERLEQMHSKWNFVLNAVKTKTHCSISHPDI
Chain of Transient receptor potential cation channel subfamily A member 1 (Rattus norvegicus) (Q6RI86 whole entry): as above
Chain of Cannabinoid receptor 1 (P21554 whole entry): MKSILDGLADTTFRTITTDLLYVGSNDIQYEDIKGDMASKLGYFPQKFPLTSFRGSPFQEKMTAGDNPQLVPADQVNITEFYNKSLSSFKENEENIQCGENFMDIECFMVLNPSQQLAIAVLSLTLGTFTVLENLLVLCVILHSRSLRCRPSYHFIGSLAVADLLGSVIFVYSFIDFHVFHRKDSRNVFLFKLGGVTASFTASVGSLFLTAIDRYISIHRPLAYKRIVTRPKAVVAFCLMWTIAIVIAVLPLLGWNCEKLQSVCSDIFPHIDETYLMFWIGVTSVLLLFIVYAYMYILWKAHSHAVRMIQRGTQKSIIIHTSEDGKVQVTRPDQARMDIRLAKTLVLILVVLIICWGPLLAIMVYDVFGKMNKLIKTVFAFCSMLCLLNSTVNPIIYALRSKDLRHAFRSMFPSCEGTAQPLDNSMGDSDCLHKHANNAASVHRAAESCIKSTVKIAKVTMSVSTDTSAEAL
T3 sequence (Q8NER1 whole entry): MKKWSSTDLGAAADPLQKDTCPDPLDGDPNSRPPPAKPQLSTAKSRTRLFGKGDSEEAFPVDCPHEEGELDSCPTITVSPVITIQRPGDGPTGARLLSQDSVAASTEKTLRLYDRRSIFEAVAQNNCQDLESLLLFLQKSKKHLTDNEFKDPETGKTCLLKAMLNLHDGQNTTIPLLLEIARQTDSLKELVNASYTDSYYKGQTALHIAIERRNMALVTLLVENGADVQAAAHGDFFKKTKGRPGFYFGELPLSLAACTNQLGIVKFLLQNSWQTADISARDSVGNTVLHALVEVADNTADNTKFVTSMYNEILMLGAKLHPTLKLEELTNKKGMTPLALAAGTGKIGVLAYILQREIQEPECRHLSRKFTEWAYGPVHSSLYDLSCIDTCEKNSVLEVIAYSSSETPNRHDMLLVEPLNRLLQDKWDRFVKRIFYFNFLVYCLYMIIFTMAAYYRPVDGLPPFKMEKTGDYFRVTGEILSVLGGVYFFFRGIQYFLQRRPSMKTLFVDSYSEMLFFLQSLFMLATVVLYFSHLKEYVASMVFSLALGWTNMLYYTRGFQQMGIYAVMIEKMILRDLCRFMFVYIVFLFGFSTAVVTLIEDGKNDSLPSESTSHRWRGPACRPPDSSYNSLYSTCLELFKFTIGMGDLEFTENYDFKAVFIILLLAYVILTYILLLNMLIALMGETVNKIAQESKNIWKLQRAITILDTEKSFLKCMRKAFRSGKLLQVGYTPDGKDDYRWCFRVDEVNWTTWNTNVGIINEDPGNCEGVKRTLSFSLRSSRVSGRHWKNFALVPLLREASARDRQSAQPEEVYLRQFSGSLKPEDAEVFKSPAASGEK

| SMILES | IC50 [1] [µM] | IC50 [2] [µM] | IC50 [3] [µM] | IC50 [4] [µM] | Ki [5] [µM] | Ki [6] [µM] | EC50 [7] [µM] | Efficacy [8] [%] | EC50 [9] [µM] | Efficacy [10] [%] |
| --- | --- | --- | --- | --- | --- | --- | --- | --- | --- | --- |
| CC(C)Cn1nnc(Cc2ccc(-c3ccccc3)cc2)n1 | > 50 | > 25 | > 10 | > 10 | 1.6 | 4.7 | 26.3 | 136 | 10 | 20.7 |
| CC(C)Cn1nnc(CNC(=O)c2ccc(-c3ccccc3)cc2)n1 | > 50 | > 25 | > 10 | > 10 | > 10 | > 10 | > 100 | 0 | 53.5 | 10.2 |
| N#CCn1nnnc1CNC(=O)c1ccc(-c2ccccc2)cc1 | > 50 | > 25 | > 10 | > 10 | > 10 | > 10 | > 100 | 0 | > 100 | 6.3 |
| CC(=O)Cn1nnnc1CNC(=O)c1ccc(-c2ccccc2)cc1 | > 50 | 12.5 | > 10 | > 10 | > 10 | > 10 | > 100 | 0 | > 100 | 7.7 |
| N#CCn1nnc(Cc2ccc(-c3ccccc3)cc2)n1 | > 50 | 5.1 | > 10 | > 10 | > 10 | 6.2 | 16.2 | 102 | > 100 | 0 |
| COC(=O)Cn1nnnc1Cc1ccc(-c2ccccc2)cc1 | > 50 | 4.9 | > 10 | > 10 | > 10 | > 10 | > 100 | 0 | > 100 | 0 |
| CN(C)C(=O)Cn1nnc(Cc2ccc(-c3ccccc3)cc2)n1 | > 50 | > 25 | > 10 | > 10 | > 10 | > 10 | > 100 | 0 | > 100 | 5.3 |
| COC(=O)Cn1nnc(Cc2ccc(-c3ccccc3)cc2)n1 | > 50 | > 25 | > 10 | > 10 | > 10 | 8.1 | > 100 | 36 | > 100 | 0 |
| CC(=O)Cn1nnc(CNC(=O)c2ccc(-c3ccccc3)cc2)n1 | > 50 | > 25 | > 10 | > 10 | > 10 | > 10 | > 100 | 14 | > 100 | 0 |
| COC(=O)Cn1nnc(CNC(=O)c2ccc(-c3ccccc3)cc2)n1 | > 50 | > 25 | > 10 | > 10 | > 10 | > 10 | > 100 | 0 | > 100 | 2.2 |
| CN(C)C(=O)Cn1nnc(CNC(=O)c2ccc(-c3ccccc3)cc2)n1 | > 50 | 2.3 | > 10 | > 10 | > 10 | > 10 | > 100 | 0 | > 100 | 1.2 |
| CN(C)C(=O)Cn1nnnc1Cc1ccc(-c2ccccc2)cc1 | > 50 | 5.1 | > 10 | > 10 | > 10 | > 10 | > 100 | 0 | > 100 | 4 |
| CC(C)Cn1nnnc1Cc1ccc(-c2ccccc2)cc1 | > 50 | > 25 | > 10 | > 10 | > 10 | 7.7 | > 100 | 50.8 | > 100 | 4.7 |
| CC(=O)Cn1nnc(Cc2ccc(-c3ccccc3)cc2)n1 | > 50 | > 25 | > 10 | > 10 | > 10 | 5.2 | > 100 | 61.4 | > 100 | 0 |
| CC(=O)Cn1nnnc1Cc1ccc(-c2ccccc2)cc1 | > 50 | 5 | > 10 | > 10 | > 10 | > 10 | > 100 | 11.4 | > 100 | 0 |
| N#CCn1nnc(CNC(=O)c2ccc(-c3ccccc3)cc2)n1 | > 50 | > 25 | > 10 | > 10 | > 10 | > 10 | > 100 | 0 | > 100 | 2.6 |
| COC(=O)Cn1nnnc1CNC(=O)c1ccc(-c2ccccc2)cc1 | > 50 | > 25 | > 10 | > 10 | > 10 | > 10 | > 100 | 0 | 29.6 | 8.6 |
| CC(C)Cn1nnnc1CNC(=O)c1ccc(-c2ccccc2)cc1 | > 50 | > 25 | > 10 | > 10 | > 10 | > 10 | > 100 | 26.1 | 15 | 9.1 |
| N#CCn1nnnc1Cc1ccc(-c2ccccc2)cc1 | > 50 | 24.8 | > 10 | > 10 | > 10 | > 10 | 26.3 | 83.2 | > 100 | 5.4 |
